Our source for the IC50 and inhibition values is ChEMBL document CHEMBL1154497, “Evaluating the potential of vacuolar ATPase inhibitors as anticancer agents and multigram synthesis of the potent salicylihalamide analog saliphenylhalamide” (Bioorg Med Chem Lett, 2008).

For one series, the system named is HepG2. Briefly: Cytotoxicity against human HepG2 cells expressing vacuolar ATPase. In kind it is functional, cell-based. An outline of the steps: (§1)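 Cancer cell lines treated across a range of compound concentrations; the concentration inhibiting growth by 50% was calculated. IC50 given as average ± standard deviation of three experiments.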
The next series has as its system NCI-H460. Description: Cytotoxicity against human NCI-H460 cells expressing vacuolar ATPase. It is filed as functional, cell-based. An outline of the steps: as §1
A further series relates to NCI-H1299. Description: Cytotoxicity against human NCI-H1299 cells expressing vacuolar ATPase. It is filed as functional, cell-based. A digest of the protocol:
as §1

For another series, the system named is PANC-1. Briefly: Cytotoxicity against human PANC1 cells expressing vacuolar ATPase. It is filed as functional, cell-based. A digest of the protocol: as §1
The test system of a further series is HCT-15. Briefly: Cytotoxicity against human HCT15 cells expressing vacuolar ATPase. In kind it is functional, cell-based. A digest of the protocol: as §1
Another series concerns HT-29. Briefly: Cytotoxicity against human HT-29 cells expressing vacuolar ATPase. In kind it is functional, cell-based. An outline of the steps:
as §1

The next series concerns SK-MES-1. Briefly: Cytotoxicity against human SKMES1 cells expressing vacuolar ATPase. It is filed as functional, cell-based. A digest of the protocol:
as §1

For another series, the system named is ASPC1. Description: Cytotoxicity against human AsPC1 cells expressing vacuolar ATPase. In kind it is functional, cell-based. An outline of the steps:
as §1

The subject of a further series is SK-MEL-5. Description: Cytotoxicity against human SK-MEL-5 cells expressing vacuolar ATPase. It is filed as functional, cell-based. A digest of the protocol: as §1
The nature of series [1]: Cytotoxicity against human MCF7/DX cells expressing vacuolar ATPase. In kind it is functional, cell-based. An outline of the steps: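 Doxorubicin-resistant MCF-7 subline, resistant to chemotherapeutics that are P-glycoprotein substrates. Cells treated across a range of compound concentrations; the concentration inhibiting growth by 50% was calculated. IC50 given as average ± standard deviation of three experiments.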

The next series relates to MG-63. Description: Cytotoxicity against human MG63 cells expressing vacuolar ATPase. In kind it is functional, cell-based. An outline of the steps:
as §1

Another series concerns SK-HEP1. Briefly: Cytotoxicity against human SKHEP1 cells expressing vacuolar ATPase. In kind it is functional, cell-based. A digest of the protocol:
as §1

The next series relates to A2058. Briefly: Cytotoxicity against human A2058 cells expressing vacuolar ATPase. In kind it is functional, cell-based. A digest of the protocol:
as §1

Another series relates to MCF7. Description: Cytotoxicity against human MCF7 cells expressing vacuolar ATPase. It is filed as functional, cell-based. An outline of the steps:
as §1

Another series relates to HOS. Briefly: Cytotoxicity against human HOS cells expressing vacuolar ATPase. In kind it is functional, cell-based. An outline of the steps: as §1
The next series relates to HCT-116. Description: Cytotoxicity against human HCT116 cells expressing vacuolar ATPase. It is filed as functional, cell-based. An outline of the steps: as §1
The next series concerns SW480. Description: Cytotoxicity against human SW480 cells expressing vacuolar ATPase. It is filed as functional, cell-based. A digest of the protocol: as §1
Another series concerns A549. Description: Cytotoxicity against human A549 cells expressing vacuolar ATPase. In kind it is functional, cell-based. A digest of the protocol: as §1
The next series relates to SK-MEL-28. Briefly: Cytotoxicity against human SK-MEL-28 cells expressing vacuolar ATPase. In kind it is functional, cell-based. A digest of the protocol:
as §1

The next series has as its system MDA-MB-231. Description: Cytotoxicity against human MDA-MB-231 cells expressing vacuolar ATPase. In kind it is functional, cell-based. A digest of the protocol:
as §1

A short description of series [2]: Growth inhibition of human HME50T cells at 100 nM. In kind it is functional.
Series [3] in a line: Growth inhibition of human HME50 cells at 100 nM. It is filed as cell-based.

Broadly, the IC50 is the concentration at which inhibition is half-maximal. In general, inhibition refers to the share of the control response that was lost under treatment. High values mean strong suppression, low ones little suppression. As to `C[C@H]1C/C=C/Cc2cccc(O)c2C(=O)O[C@@H](C/C=C/NC(=O)C#Cc2ccccc2)C[C@H]1O` [SALIPHENYLHALAMIDE], the IC50 with HepG2 stood at 79.2 nM; with NCI-H460 it was 52.9 nM; in the series with NCI-H1299, 77.2 nM; in the series on PANC-1, 124 nM; in the series with HCT-15, 100 nM; in the series with HT-29, 89.9 nM. The 50% inhibitory concentration (IC50) came out at 76.4 nM in the series with SK-MES-1; 75.9 nM with ASPC1; 106 nM in the series on SK-MEL-5; 160 nM in series [1]; 449 nM with MG-63; 40.7 nM in the series on SK-HEP1. The IC50 with A2058 is 154 nM; with MCF7, 156 nM; in the series on HOS, 48.8 nM; in the series on HCT-116, 69.3 nM; with SW480 it was 425 nM; in the series on A549, 146 nM. The results for the 50% inhibitory concentration (IC50) in the series on SK-MEL-28 and in the series on MDA-MB-231 were 98.5 nM and 180 nM, respectively. This compound also showed an inhibition at 0.1 µM in [2] of 95%.

`CC/C=C\C=C/C(=O)N/C=C/C[C@H]1C[C@@H](O)[C@@H](C)C/C=C/Cc2cccc(O)c2C(=O)O1` [SALICYLIHALAMIDE A]: the inhibition at 0.1 µM in series [3] was found to be 60%; in series [2], 75%.
